Data reported in PMC11959959 (Acta Pharmaceutica Sinica. B, 2024).

Experiments:
B16F10 cells = assay: Cell uptake assay in B16F10 cells; assay type: cell-based, murine; conditions: 750 kBq/mL, 5-80 min
[1] = test system: B16F10 tumor-bearing mice; assay: PET/CT imaging in B16F10 tumor-bearing mice; assay type: in vivo; conditions: 0.5 and 1 h p.i.
In short: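 Mice bear s.c. B16F10 allografts (1×10^6 cells, left flank), imaged at tumor volume ≥100 mm³, usually day 10. They receive 200 μCi of tracer in 100 μL normal saline by tail vein. Dynamic micro-PET/CT runs for 1 h from injection, with three mice per tracer. The PEGylated tracer also gets static scans at 0.5, 1, 5, 10 and 24 h. Data are decay-corrected and given as %ID/g.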

[^64Cu]QM-2303: 64Cu-labeled PEGibody from QM-2302 PEGylated with 4-arm PEG (KSSPHSRNSGSGSGSGSGRGDSPC; NOTA conjugated to the N-terminus; thiol group of the C-terminal cysteine linked to 4-arm PEG; labelled with ^64Cu in the cell assays)
cell uptake / percentage of binding to integrin α5β1 (B16F10 cells): greater percentage of binding to integrin α5β1 than [^64Cu]QM-2301 and [^64Cu]QM-2302
kidney accumulation [1]: comparable to that of [^64Cu]QM-2301
